Laboratory results published in ChEMBL document CHEMBL4138228, “Substituted carbamothioic amine-1-carbothioic thioanhydrides as novel trichomonicidal fungicides: Design, synthesis, and biology” (Eur J Med Chem, 2018).
Values after ≈ are worked out from the molar mass of the structure shown.

Tests used:
[1] = test system: Candida albicans; assay: Antifungal activity against Candida albicans ATCC 66027 after 48 hrs by broth microdilution method; assay type: functional; conditions: ATCC 66027, 48 h
Method in brief: (§1)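 Broth microdilution per NCCLS guidelines in MOPS-buffered RPMI 1640; starting inoculum 1-5 x 10^3 CFU/mL; plates incubated at 35 °C; MIC recorded after 48 h; fluconazole as reference; experiments repeated three times.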

[2] = test system: Nakaseomyces glabratus; assay: Antifungal activity against Candida glabrata ATCC 2001 after 48 hrs by broth microdilution method; assay type: functional; conditions: ATCC 2001, 48 h; method in brief: as §1
[3] = Selectivity index, ratio of IC50 for human HeLa cells to MIC for metronidazole-resistant Trichomonas vaginalis CDC085 ATCC 50143; assay type: toxicity; conditions: read-out: Selectivity Index
[4] = test system: Trichomonas vaginalis; assay: Potency index, ratio of metronidazole MIC to test compound MIC for metronidazole-susceptible Trichomonas vaginalis; assay type: functional
[5] = test system: Candida albicans; assay: Antifungal activity against Candida albicans ATCC 14053 after 48 hrs by broth microdilution method; assay type: functional; conditions: ATCC 14053, 48 h; method in brief: as §1
[6] = test system: HeLa; assay: Cytotoxicity against human HeLa cells after 24 hrs by MTT assay; assay type: cell-based
[7] = test system: Candida albicans; assay: Antifungal activity against Candida albicans patient isolate after 48 hrs by broth microdilution method; assay type: functional; method in brief: as §1
[8] = test system: Sporothrix schenckii; assay: Antifungal activity against Sporothrix schenckii after 48 hrs by broth microdilution method; assay type: functional; method in brief: as §1
[9] = test system: Candida parapsilosis; assay: Antifungal activity against Candida parapsilosis ATCC 22019 after 48 hrs by broth microdilution method; assay type: functional; conditions: Lodderomyces parapsilosis, ATCC 22019, 48 h; method in brief: as §1
[10] = test system: Trichophyton mentagrophytes; assay: Antifungal activity against Trichophyton mentagrophytes after 48 hrs by broth microdilution method; assay type: functional; method in brief: as §1
[11] = test system: Candida albicans; assay: Antifungal activity against Candida albicans MTCC 183 after 48 hrs by broth microdilution method; assay type: functional; conditions: MTCC 183, 48 h; method in brief: as §1
[12] = test system: Cryptococcus neoformans; assay: Antifungal activity against Cryptococcus neoformans after 48 hrs by broth microdilution method; assay type: functional; method in brief: as §1
[13] = test system: Plasmodium falciparum; assay: Antimalarial activity against chloroquine-resistant Plasmodium falciparum K1 infecetd in RBC after 72 hrs by SYBR Green dye-based fluorescence assay; assay type: functional, organism-based; conditions: K1, Erythrocyte
[14] = test system: Plasmodium falciparum; assay: Antimalarial activity against chloroquine-sensitive Plasmodium falciparum 3D7 infecetd in RBC after 72 hrs by SYBR Green dye-based fluorescence assay; assay type: functional, organism-based; conditions: 3D7, Erythrocyte
[15] = test system: Trichomonas vaginalis; assay: Potency index, ratio of metronidazole MIC to test compound MIC for metronidazole-resistant Trichomonas vaginalis CDC085 ATCC 50143; assay type: functional
[16] = test system: Candida albicans; assay: Antifungal activity against Candida albicans ATCC 10231 after 48 hrs by broth microdilution method; assay type: functional; conditions: ATCC 10231, 48 h; method in brief: as §1
[17] = Selectivity index, ratio of IC50 for human HeLa cells to MIC for metronidazole-susceptible Trichomonas vaginalis; assay type: toxicity; conditions: read-out: Selectivity Index
[18] = test system: Trichomonas vaginalis; assay: Antitrichomonas activity against metronidazole-susceptible Trichomonas vaginalis assessed as decrease in cell viability after 48 hrs by trypan blue exclusion method; assay type: functional
[19] = test system: Trichomonas vaginalis; assay: Antitrichomonas activity against metronidazole-resistant Trichomonas vaginalis CDC085 ATCC 50143 assessed as decrease in cell viability after 48 hrs by trypan blue exclusion method; assay type: functional; conditions: CDC085 ATCC 50143, 48 h
[20] = test system: Trichomonas vaginalis; assay: Antitrichomonas activity against metronidazole-susceptible Trichomonas vaginalis infected in mouse assessed as growth of abscess at 50 mg/kg, po administered for 7 days measured on day 7 post last dose (reference value: 96.5 mm'2); assay type: functional

| Structure (SMILES) | MIC [1] [µM] | MIC [2] [µM] | selectivity ratio [3] | Ratio [4] | MIC [5] [µM] | IC50 [6] [µM] | MIC [7] [µM] | MIC [8] [µM] | MIC [9] [µM] | MIC [10] [µM] | MIC [11] [µM] | MIC [12] [µM] | IC50 [13] [µM] | IC50 [14] [µM] | Ratio [15] | MIC [16] [µM] | selectivity ratio [17] | MIC [18] [µM] | MIC [19] [µM] | Activity [20] [mm2] |
| --- | --- | --- | --- | --- | --- | --- | --- | --- | --- | --- | --- | --- | --- | --- | --- | --- | --- | --- | --- | --- |
| CN(C)C(=S)SC(=S)N1CCN(C(=S)Nc2ccccc2)CC1 | > 130 | > 130 | > 154 | 2.2 | > 130 | > 5000 | > 130 | 130 (≈ 50 µg/mL) | > 130 | 130 (≈ 50 µg/mL) | > 130 | > 130 | 1.66 | 0.72 | 11.4 | > 130 | > 617 | 8.1 (≈ 3.12 µg/mL) | 32.5 (≈ 12.5 µg/mL) | – |
| CN(C)C(=S)SC(=S)N1CCN(C(=O)c2ccco2)CC1 | 72.9 (≈ 25 µg/mL) | 146 (≈ 50.1 µg/mL) | 16 | 1 - 3.8 | 146 (≈ 50.1 µg/mL) | 2380 | 146 (≈ 50.1 µg/mL) | 72.9 (≈ 25 µg/mL) | 146 (≈ 50.1 µg/mL) | 72.9 (≈ 25 µg/mL) | 72.9 (≈ 25 µg/mL) | 146 (≈ 50.1 µg/mL) | 1.76 | 0.79 | 1.3 - 9.5 | 146 (≈ 50.1 µg/mL) | 130 | 18.2 (≈ 6.26 µg/mL) | 146 (≈ 50.1 µg/mL) | – |
| CN(C)C(=S)SC(=S)N1CCN(C(=O)OC(C)(C)C)CC1 | 71.4 (≈ 25 µg/mL) | 143 (≈ 49.9 µg/mL) | 18 | 1 - 3.8 | 143 (≈ 49.9 µg/mL) | 1310 | 143 (≈ 49.9 µg/mL) | 143 (≈ 49.9 µg/mL) | 143 (≈ 49.9 µg/mL) | 143 (≈ 49.9 µg/mL) | 143 (≈ 49.9 µg/mL) | 143 (≈ 49.9 µg/mL) | 1.74 | 0.78 | 1.3 - 9.5 | 143 (≈ 49.9 µg/mL) | 73 | 17.9 (≈ 6.24 µg/mL) | 71.4 (≈ 25 µg/mL) | – |
| Cc1ncc([N+](=O)[O-])n1CCO [METRONIDAZOLE] | – | – | > 13 | – | – | > 5000 | – | – | – | – | – | – | – | – | – | – | > 277 | 18.2 (≈ 3.12 µg/mL) | 365 (≈ 62.6 µg/mL) | 2.35 |
| CN(C)C(=S)SC(=S)N1CCN(c2cccc(Cl)c2)CC1 | > 139 | > 139 | 18 | – | > 139 | > 5000 | 34.7 (≈ 12.5 µg/mL) | 34.7 (≈ 12.5 µg/mL) | 8.66 (≈ 3.12 µg/mL) | 34.7 (≈ 12.5 µg/mL) | 69.3 (≈ 25 µg/mL) | 139 (≈ 49.9 µg/mL) | – | – | 1.3 - 9.5 | > 139 | 36 | 139 (≈ 50 µg/mL) | 278 (≈ 100 µg/mL) | – |
| CCN(CC)C(=S)SC(=S)N(C)C | 53 (≈ 12.5 µg/mL) | > 212 | > 47 | – | > 212 | > 5000 | 53 (≈ 12.5 µg/mL) | 26.5 (≈ 6.26 µg/mL) | 26.5 (≈ 6.26 µg/mL) | 26.5 (≈ 6.26 µg/mL) | 106 (≈ 25 µg/mL) | 106 (≈ 25 µg/mL) | – | – | 1.5 - 3.8 | > 212 | > 94 | 53 (≈ 12.5 µg/mL) | 106 (≈ 25 µg/mL) | – |
| CCSC(=S)N1CCN(C(=S)SC(=S)N(C)C)CC1 | 70.5 (≈ 24.9 µg/mL) | > 141 | 15 | – | 141 (≈ 49.9 µg/mL) | 4480 | 17.6 (≈ 6.23 µg/mL) | 35.2 (≈ 12.5 µg/mL) | 8.81 (≈ 3.12 µg/mL) | 35.2 (≈ 12.5 µg/mL) | 70.5 (≈ 24.9 µg/mL) | 141 (≈ 49.9 µg/mL) | – | – | 1.3 - 11.2 | 141 (≈ 49.9 µg/mL) | 31 | 141 (≈ 49.9 µg/mL) | 282 (≈ 99.9 µg/mL) | – |
| CN(C)C(=S)SC(=S)N1CCN(C(=S)NC2CCCCC2)CC1 | > 128 | > 128 | > 79 | – | > 128 | > 5000 | > 128 | 128 (≈ 50 µg/mL) | 128 (≈ 50 µg/mL) | 128 (≈ 50 µg/mL) | > 128 | > 128 | – | – | 1.3 - 11.2 | > 128 | > 161 | 32 (≈ 12.5 µg/mL) | 63.9 (≈ 25 µg/mL) | – |
| CN(C)C(=S)SC(=S)N1CCN(c2cccc(Cl)c2Cl)CC1 | > 127 | > 127 | 12 | – | > 127 | 1590 | 31.7 (≈ 12.5 µg/mL) | 15.9 (≈ 6.26 µg/mL) | 31.7 (≈ 12.5 µg/mL) | 15.9 (≈ 6.26 µg/mL) | 63.5 (≈ 25 µg/mL) | 127 (≈ 50.1 µg/mL) | – | – | 1.3 - 9.5 | > 127 | 25 | 63.5 (≈ 25 µg/mL) | 127 (≈ 50.1 µg/mL) | – |
| CN(C)C(=S)SC(=S)N1CCCCCC1 | 23.9 (≈ 6.26 µg/mL) | 11.9 (≈ 3.12 µg/mL) | > 26 | – | 11.9 (≈ 3.12 µg/mL) | > 5000 | 23.9 (≈ 6.26 µg/mL) | 23.9 (≈ 6.26 µg/mL) | 23.9 (≈ 6.26 µg/mL) | 23.9 (≈ 6.26 µg/mL) | 47.7 (≈ 12.5 µg/mL) | 47.7 (≈ 12.5 µg/mL) | – | – | 1.5 - 3.8 | 23.9 (≈ 6.26 µg/mL) | > 52 | 95.4 (≈ 25 µg/mL) | 191 (≈ 50.1 µg/mL) | – |
| COc1ccccc1N1CCN(C(=S)SC(=S)N(C)C)CC1 | 70.2 (≈ 25 µg/mL) | > 140 | 6 | – | > 140 | 4330 | > 140 | 140 (≈ 49.9 µg/mL) | 70.2 (≈ 25 µg/mL) | 140 (≈ 49.9 µg/mL) | 140 (≈ 49.9 µg/mL) | > 140 | – | – | 1.3 - 9.5 | > 140 | 15 | 281 (≈ 99.9 µg/mL) | 702 (≈ 250 µg/mL) | – |
